Structures are written as SMILES. Active and inactive are the calls of the source. The calls are words filed in the database; no cut-off is given here.

The values that follow come from ChEMBL document CHEMBL6115033, “Discovery of a Pyrazolopyridinone-Based MYC Inhibitor That Selectively Engages Intracellular c-MYC and Disrupts MYC-MAX Heterodimerization” (J Med Chem, 2025).

Experiment [1] concerns MDA-MB-468. Put plainly: Downregulation of CDC25A mRNA expression in human MDA-MB-468 cells at 25 uM incubated for 12 hrs by qRT-PCR analysis. The format is functional, cell-based. An outline of the steps:
(§1)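 Cells (500,000/well) were cultured with or without 25 µM for the indicated time. Total RNA was extracted with TRIzol and reverse-transcribed. qPCR used SYBR green with target-gene primers, reported as ΔΔCT.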
(In general: Quantitative PCR measures a nucleic acid by following its amplification.)

The test system of experiment [2] is MDA-MB-468. Put plainly: Downregulation of SKP2 mRNA expression in human MDA-MB-468 cells at 25 uM incubated for 12 hrs by qRT-PCR analysis. The format is functional, cell-based. In short, it runs like this: as §1
A short description of experiment [3]: Selectivity index, ratio of IC50 for antiproliferative activity against tetracycline-treated human P493-6 cells expressing MYC assessed as inhibition of cell proliferation to IC50 for antiproliferative activity against human P493-6 cells expressing MYC assessed as inhibition of cell proliferation. In kind it is functional. An outline of the steps:
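MYC-off P493-6 cells obtained by 72 h pretreatment with 0.1 µg/mL tetracycline and compared with untreated MYC-high cells. Cells seeded at 3000 per 100 uL, held overnight at 37 °C, then treated at 0.14–100 uM final for 96 h. Viability read by CellTiter-Glo luminescence. IC50 values determined in both states and compared as a selectivity index.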

Experiment [4] has as its system MDA-MB-468. Kind of experiment: Antitumor activity against human MDA-MB-468 cells xenografted in mouse assessed as tumor growth inhibition at 10 mg/kg, po measured at 14 to 26 days by elliptical measurement method based caliper analysis. To be noted: time 14-26 day. In kind it is functional, organism-based. (In general: Xenograft models place foreign cells or tissue in a host animal.)

The subject of another experiment is P493-6. Kind of experiment: Induction of apoptosis in human P493-6 cells assessed as effect on cleaved PARP level at 50 uM incubated for 24 hrs.
The subject of experiment [5] is MDA-MB-468. Put plainly: Antiproliferative activity against human MDA-MB-468 cells assessed as cell viability incubated for 96 hrs by MTT assay. In kind it is functional, cell-based. The note with it: MDA-MB-468, 96 h. An outline of the steps: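 Adherent cells (2000/well) attached overnight, then exposed to compounds at 0.14–100 µM for 96 h in DMEM with 10% FBS. MTT at 0.5 mg/mL for 4 h in the dark, formazan dissolved in DMSO, absorbance at 570 nm. Compounds were freshly prepared in DMSO, with DMSO below 1%.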

Experiment [6] has as its system MDA-MB-468. Put plainly: Downregulation of CCNA2 mRNA expression in human MDA-MB-468 cells at 25 uM incubated for 12 hrs by qRT-PCR analysis. The format is functional, cell-based. In short, it runs like this:
as §1

Experiment [7] relates to MDA-MB-468. Kind of experiment: Antitumor activity against human MDA-MB-468 cells xenografted in mouse assessed as reduction in mYC expression at 10 mg/kg, sc measured at 14 to 26 days by IHC analysis. To be noted: time 14-26 day.
The nature of experiment [8]: Antiproliferative activity against tetracycline-treated human P493-6 cells expressing MYC assessed as inhibition of cell proliferation incubated for 96 hrs by cell titer glo assay. The format is functional, cell-based. The note with it: P493-6, 96 h. In short, it runs like this:
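P493-6 cells (3000/well, RPMI) were seeded overnight at 37 °C, then given compounds at final 0.14–100 µM for 96 h. MYC-off cells were pretreated with 0.1 µg/mL tetracycline for 72 h. Read-out was CellTiter-Glo luminescence after equilibration to room temperature. IC50 was determined in high-MYC and MYC-off cells.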
On the technique in general: ATP-based viability assays read luminescence as a measure of living cells.

For experiment [9], the system named is MDA-MB-468. Kind of experiment: Downregulation of MYC level in human MDA-MB-468 cells incubated for 24 hrs by Western blot analysis. In kind it is functional, cell-based. The note with it: dose <= 50.0 µM. In short, it runs like this: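 Cells (300,000/well) were plated 24 h, then exposed to graded concentrations or DMSO for 24 h. Laemmli lysates were run on 4–20% SDS-PAGE and immunoblotted for MYC. Levels were normalized to actin. Mean ± SD, n = 2, one-way ANOVA with Dunnett.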

In experiment [10] the target is T1, c-Myc/c-Max (Homo sapiens) (UniProt P01106+P61244). Put plainly: Disruption of MYC-MAX interaction in human MDA-MB-468 cells at 25 uM incubated for 3 to 12 hrs by immunofluorescence analysis. In kind it is cell-based. The note with it: time 3-12 hrs.
Experiment [11] addresses Myc proto-oncogene protein (Homo sapiens) (UniProt P01106). Kind of experiment: Binding affinity to MYC in human P493-6 cells assessed as induction of destabilization at 10 to 50 uM measured for 2 hr by CETSA analysis. The note with it: DESTABILISER, dose 10-50 µM. The format is cell-based.
Experiment [12] concerns the target T1, c-Myc/c-Max (Homo sapiens). Put plainly: Disruption of MYC-MAX interaction in human MDA-MB-468 cells at 25 uM incubated for 12 hrs by proximity ligation assay.
The nature of experiment [13]: Induction of apoptosis in human P493-6 cells assessed as necrotic cells at 50 uM incubated for 24 hrs by Annexin V/PI staining based flow cytometry analysis (reference value: 0.11 %). In kind it is functional.

T1 sequence (P01106 whole entry): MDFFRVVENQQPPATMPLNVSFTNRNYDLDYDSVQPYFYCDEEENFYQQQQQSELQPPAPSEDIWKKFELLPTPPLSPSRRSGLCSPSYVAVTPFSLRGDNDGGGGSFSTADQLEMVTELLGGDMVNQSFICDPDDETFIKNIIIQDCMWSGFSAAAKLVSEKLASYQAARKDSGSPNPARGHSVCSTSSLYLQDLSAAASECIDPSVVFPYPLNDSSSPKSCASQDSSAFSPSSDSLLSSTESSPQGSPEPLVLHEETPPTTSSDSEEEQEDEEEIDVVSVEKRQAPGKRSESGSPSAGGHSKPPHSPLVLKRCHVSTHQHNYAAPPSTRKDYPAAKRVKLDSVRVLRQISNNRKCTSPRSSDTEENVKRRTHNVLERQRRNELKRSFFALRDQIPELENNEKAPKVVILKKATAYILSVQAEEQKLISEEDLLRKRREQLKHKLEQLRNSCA
T1 sequence (P61244 2-160 partner limits assumed): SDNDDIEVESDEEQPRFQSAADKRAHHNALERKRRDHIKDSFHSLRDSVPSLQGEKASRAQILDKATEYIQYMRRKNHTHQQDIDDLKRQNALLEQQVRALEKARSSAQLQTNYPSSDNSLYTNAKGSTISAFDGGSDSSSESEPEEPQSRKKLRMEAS
Myc proto-oncogene protein (Homo sapiens), sequence (P01106 whole entry): as the sequence (P01106 whole entry) above

Take `N#Cc1cc2c(-c3ccc(Cl)cc3)nn(-c3ccccc3)c2[nH]c1=O`: the outcome (in the experiment on MDA-MB-468 [1]; in the experiment on MDA-MB-468 [2]; in the experiment with P493-6; in the experiment with MDA-MB-468 [6]; in the experiment with MDA-MB-468 [7]; in experiment [10]) was Active. Besides, the outcome in experiment [11] and in experiment [12] was Active. Moreover, the “Ratio IC50” value in [3] came to 3.9. For the same molecule, in the experiment on MDA-MB-468 [4], the TGI result is “Active”. The IC50 (as a rule, the concentration that inhibits the measured activity by half) was 13.5 µM with MDA-MB-468 [5] and 58.9 µM in experiment [8]. Moreover, the Activity result is “Dose-dependent-effect” in the experiment with MDA-MB-468 [9] and 0.11% in experiment [13].
